In ChEMBL document CHEMBL1140342, “Antitumor activity of C-methyl-beta-D-ribofuranosyladenine nucleoside ribonucleotide reductase inhibitors” (J Med Chem, 2005):

Columns and labels:
Assay type in all cases: functional, cell-based
HT-29 = assay: In vitro inhibitory activity against human colon carcinoma HT-29 cell line
Method in brief: (§1)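 Cells kept in 10% FBS medium, RPMI 1640 for K562/K562IU and MEM alpha for HT-29/MCF-7; adherent lines trypsinized to single-cell suspension. Log-phase cells seeded at about 50 000 cells/mL, acclimatized 24 h, then exposed to compound dilutions (up to 100 μM) in triplicate for 48 h at 37 °C, 5% CO2. MTS/PMS tetrazolium reduction 3 h, A490; IC50 = concentration giving 50% growth inhibition.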

MCF7 = assay: In vitro inhibitory activity against human breast carcinoma MCF-7 cell line; method in brief: as §1
K562 [1] = assay: In vitro inhibitory activity against human myelogenous leukemia K562 cell line; method in brief: as §1
K562 [2] = assay: In vitro inhibitory activity against human leukemia K562IU cell line; method in brief: as §1

IC50 (HT-29) | IC50 (MCF7) | IC50 (K562 [1]) | IC50 (K562 [2]) | Compound
> 100 µM | > 100 µM | > 100 µM | > 100 µM | C[C@]1(O)C(n2cnc3c(NC4CC4)ncnc32)O[C@H](CO)[C@H]1O (stereo partly drawn)
> 100 µM | 93.4 µM | > 100 µM | > 100 µM | OC[C@H]1O[C@@H](n2cnc3c(NC4CC4)ncnc32)C(O)[C@@H]1O (single isomer, unassigned)
85.6 µM | 72.6 µM | 15.4 µM | 19.5 µM | Nc1nc(Cl)nc2c1ncn2[C@@H]1O[C@H](CO)[C@@H](O)C1O (single isomer, unassigned)
> 100 µM | > 100 µM | 53 µM | > 100 µM | C[C@@]1(n2cnc3c(N)ncnc32)O[C@H](CO)[C@@H](O)C1O (single isomer, unassigned)
74.3 µM | 68.1 µM | 43.9 µM | 93.8 µM | CNc1ncnc2c1ncn2C1O[C@H](CO)[C@@](C)(O)C1O (single isomer, unassigned)

More lines, now with the values behind:

Compound | IC50 (HT-29) | IC50 (MCF7) | IC50 (K562 [1]) | IC50 (K562 [2])
C[C@]1(O)C(n2cnc3c(N)nc(Cl)nc32)O[C@H](CO)[C@H]1O (stereo partly drawn) | > 100 µM | > 100 µM | > 100 µM | > 100 µM
CNc1ncnc2c1ncn2C1O[C@H](CO)[C@@H](O)[C@@]1(C)O (stereo partly drawn) | > 100 µM | > 100 µM | > 100 µM | > 100 µM
C[C@@]1(O)[C@H](O)[C@@H](CO)O[C@H]1n1cnc2c(N)ncnc21 | > 100 µM | > 100 µM | 16 µM | > 100 µM
CNc1ncnc2c1ncn2[C@@H]1O[C@H](CO)[C@@H](O)C1O (single isomer, unassigned) | > 100 µM | > 100 µM | > 100 µM | > 100 µM
C[C@]1(O)C(O)[C@H](n2cnc3c(N)ncnc32)O[C@@H]1CO (single isomer, unassigned) | 23.2 µM | 17.5 µM | 18.2 µM | 38.3 µM
C[C@]1(O)C(O)C(n2cnc3c(N)nc(Cl)nc32)O[C@@H]1CO (single isomer, unassigned) | > 100 µM | > 100 µM | > 100 µM | > 100 µM
C[C@]1(O)C(O)C(n2cnc3c(NC4CC4)ncnc32)O[C@@H]1CO (single isomer, unassigned) | > 100 µM | > 100 µM | 73 µM | > 100 µM
